The source made the active and inactive calls. The calls are words filed in the database; no cut-off is given here.

For assay [1], the system named is Dermatophagoides farinae. Put plainly: Acaricidal activity against Dermatophagoides farinae assessed as mortality at 12.7 ug/cm2 after 48 hr by fabric disk assay relative to untreated control. It is filed as functional. An outline of the steps:
(§1)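 Test material in 20 µL ethanol is applied to a 5 cm black cotton fabric disk, and control disks get ethanol alone. After drying 30 s, each disk goes into a covered 5 cm Petri dish with 25 adult mites (7–10 days old), held at 25 ± 1 °C, 75% RH, in darkness. Mortality is scored at 24, 48 and 72 h under a 20× binocular microscope, dead meaning no appendage movement when prodded with a pin. Three replicates; mean ± SE reported.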

In assay [2] the test system is Dermatophagoides farinae. Put plainly: Acaricidal activity against Dermatophagoides farinae assessed as mortality at 12.7 ug/cm2 after 72 hr by fabric disk assay relative to untreated control. It is filed as functional. An outline of the steps: as §1
Assay [3] deals with Dermatophagoides farinae. Put plainly: Acaricidal activity against Dermatophagoides farinae assessed as mortality at 9.6 ug/cm2 after 48 hr by fabric disk assay relative to untreated control. It is filed as functional. An outline of the steps:
as §1

In assay [4] the test system is Dermatophagoides pteronyssinus. Nature of the assay: Acaricidal activity against Dermatophagoides pteronyssinus after 24 hr by fabric disk assay. It is filed as functional.
Assay [5] has as its system Dermatophagoides pteronyssinus. Put plainly: Acaricidal activity against Dermatophagoides pteronyssinus assessed as mortality at 9.6 to 12.7 ug/cm2 after 24 to 72 hr by fabric disk assay relative to untreated control. It is filed as functional, organism-based. An outline of the steps:
(§2)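 Contact bioassay: compound in 20 µL ethanol applied to 5 cm black cotton fabric disks, air-dried 30 s, then placed in Petri dishes with 25 adult mites (7-10 days old). Held at 25 ± 1 °C, 75% RH, in darkness. Controls received ethanol only. Triplicate; mean ± SE.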

Assay [6] concerns Dermatophagoides farinae. Nature of the assay: Acaricidal activity against Dermatophagoides farinae assessed as mortality at 9.6 ug/cm2 after 24 hr by fabric disk assay relative to untreated control. It is filed as functional. An outline of the steps:
as §1

Assay [7] deals with Dermatophagoides farinae. Nature of the assay: Acaricidal activity against Dermatophagoides farinae assessed as mortality at 9.6 ug/cm2 after 72 hr by fabric disk assay relative to untreated control. It is filed as functional. An outline of the steps: as §1
The test system of assay [8] is Dermatophagoides farinae. Nature of the assay: Acaricidal activity against Dermatophagoides farinae assessed as mortality at 12.7 ug/cm2 after 24 hr by fabric disk assay relative to untreated control. It is filed as functional. An outline of the steps: as §1
Assay [9] deals with Dermatophagoides farinae. Put plainly: Acaricidal activity against Dermatophagoides farinae after 24 hr by fabric disk assay. It is filed as functional.
Assay [10] has as its system Dermatophagoides farinae. Put plainly: Acaricidal activity against Dermatophagoides farinae assessed as mortality at 6.4 ug/cm2 after 24 hr by fabric disk assay relative to untreated control. It is filed as functional. An outline of the steps:
as §1

Assay [11] has as its system Dermatophagoides farinae. Nature of the assay: Acaricidal activity against Dermatophagoides farinae assessed as mortality at 8 ug/cm2 after 48 hr by fabric disk assay relative to untreated control. The format is functional. An outline of the steps: as §1
The test system of assay [12] is Dermatophagoides farinae. Put plainly: Acaricidal activity against Dermatophagoides farinae assessed as mortality at 6.4 ug/cm2 after 72 hr by fabric disk assay relative to untreated control. The format is functional. An outline of the steps: as §1
The test system of assay [13] is Dermatophagoides farinae. Put plainly: Acaricidal activity against Dermatophagoides farinae assessed as mortality at 8 ug/cm2 after 72 hr by fabric disk assay relative to untreated control. It is filed as functional. An outline of the steps:
as §1

For assay [14], the system named is Dermatophagoides farinae. Nature of the assay: Acaricidal activity against Dermatophagoides farinae assessed as mortality at 8 ug/cm2 after 24 hr by fabric disk assay relative to untreated control. It is filed as functional. An outline of the steps:
as §1

Assay [15] deals with Dermatophagoides pteronyssinus. Put plainly: whole plant or invertebrate. It is filed as functional. Particulars: 24 h.
In assay [16] the test system is Dermatophagoides farinae. Nature of the assay: Acaricidal activity against Dermatophagoides farinae assessed as mortality at 6.4 ug/cm2 after 48 hr by fabric disk assay relative to untreated control. It is filed as functional. An outline of the steps: as §1
The subject of assay [17] is Dermatophagoides pteronyssinus. Nature of the assay: whole plant or invertebrate. It is filed as functional. Particulars: 24 h. This is another data set of the same source.
In assay [18] the test system is Dermatophagoides farinae. Nature of the assay: whole plant or invertebrate. It is filed as functional. Particulars: 24 h.
For assay [19], the system named is Dermatophagoides farinae. Nature of the assay: whole plant or invertebrate. The format is functional. Particulars: 24 h. This is another data set of the same source.
For assay [20], the system named is Dermatophagoides pteronyssinus. Put plainly: Acaricidal activity against Dermatophagoides pteronyssinus assessed as mortality at 6.4 to 8 ug/cm2 after 24 to 72 hr by fabric disk assay relative to untreated control. The format is functional, organism-based. An outline of the steps:
as §1

Assay [21] concerns Dermatophagoides farinae. Nature of the assay: Acaricidal activity against Dermatophagoides farinae assessed as mortality at 19.1 ug/cm2 after 48 hr by fabric disk assay relative to untreated control. The format is functional. An outline of the steps:
as §1

The subject of assay [22] is Dermatophagoides farinae. Nature of the assay: Acaricidal activity against Dermatophagoides farinae assessed as mortality at 19.1 ug/cm2 after 24 hr by fabric disk assay relative to untreated control. The format is functional. An outline of the steps: as §1
Assay [23] deals with Dermatophagoides pteronyssinus. Nature of the assay: Acaricidal activity against Dermatophagoides pteronyssinus assessed as mortality at 15.9 to 19.1 ug/cm2 after 24 to 72 hr by fabric disk assay relative to untreated control. The format is functional, organism-based. An outline of the steps: as §2
In assay [24] the test system is Dermatophagoides farinae. Put plainly: Acaricidal activity against Dermatophagoides farinae assessed as mortality at 15.9 ug/cm2 after 48 hr by fabric disk assay relative to untreated control. It is filed as functional. An outline of the steps: as §1
For assay [25], the system named is Dermatophagoides farinae. Put plainly: Acaricidal activity against Dermatophagoides farinae assessed as mortality at 15.9 ug/cm2 after 72 hr by fabric disk assay relative to untreated control. The format is functional. An outline of the steps: as §1
The subject of assay [26] is Dermatophagoides farinae. Nature of the assay: Acaricidal activity against Dermatophagoides farinae assessed as mortality at 15.9 ug/cm2 after 24 hr by fabric disk assay relative to untreated control. The format is functional. An outline of the steps:
as §1

Assay [27] deals with Dermatophagoides farinae. Put plainly: Acaricidal activity against Dermatophagoides farinae assessed as mortality at 19.1 ug/cm2 after 72 hr by fabric disk assay relative to untreated control. It is filed as functional. An outline of the steps: as §1
The subject of assay [28] is Dermatophagoides farinae. Nature of the assay: Acaricidal activity against Dermatophagoides farinae assessed as mortality at 38.2 ug/cm2 after 24 hr by fabric disk assay relative to untreated control. The format is functional. An outline of the steps:
as §1

The subject of assay [29] is Dermatophagoides farinae. Nature of the assay: Acaricidal activity against Dermatophagoides farinae assessed as mortality at 38.2 ug/cm2 after 72 hr by fabric disk assay relative to untreated control. The format is functional. An outline of the steps: as §1
The test system of assay [30] is Dermatophagoides farinae. Nature of the assay: Acaricidal activity against Dermatophagoides farinae assessed as mortality at 50.9 ug/cm2 after 24 hr by fabric disk assay relative to untreated control. It is filed as functional. An outline of the steps: as §1
Assay [31] has as its system Dermatophagoides pteronyssinus. Put plainly: Acaricidal activity against Dermatophagoides pteronyssinus assessed as mortality at 38.2 to 50.9 ug/cm2 after 24 to 72 hr by fabric disk assay relative to untreated control. The format is functional, organism-based. An outline of the steps:
as §2

The test system of assay [32] is Dermatophagoides farinae. Put plainly: Acaricidal activity against Dermatophagoides farinae assessed as mortality at 38.2 ug/cm2 after 48 hr by fabric disk assay relative to untreated control. The format is functional. An outline of the steps:
as §1

The test system of assay [33] is Dermatophagoides farinae. Nature of the assay: Acaricidal activity against Dermatophagoides farinae assessed as mortality at 50.9 ug/cm2 after 48 hr by fabric disk assay relative to untreated control. The format is functional. An outline of the steps:
as §1

Assay [34] concerns Dermatophagoides farinae. Nature of the assay: Acaricidal activity against Dermatophagoides farinae assessed as mortality at 50.9 ug/cm2 after 72 hr by fabric disk assay relative to untreated control. It is filed as functional. An outline of the steps: as §1

For `O=C(OCc1ccccc1)c1ccccc1` [BENZYL BENZOATE], the results for the mortality at 12.7 µg/cm2 with Dermatophagoides farinae [1], with Dermatophagoides farinae [2] and in the assay on Dermatophagoides farinae [8] were 96%, 96% and 85%, respectively. The mortality at 9.6 µg/cm2 in the assay with Dermatophagoides farinae [3], in the assay with Dermatophagoides farinae [6] and with Dermatophagoides farinae [7] was 47% in each case. The LD50 in assay [4] is on record as 6.59 microg/cm2; with Dermatophagoides farinae [9] it was 9.22 microg/cm2. In [5], the outcome was Active.

Turning to `C=CCc1ccc(O)c(OC)c1` [EUGENOL], the mortality at 6.4 µg/cm2 with Dermatophagoides farinae [10], in the assay on Dermatophagoides farinae [12] and with Dermatophagoides farinae [16] was 50% each time. Further, the LD50 in assay [4] came out at 3.71 microg/cm2; in the assay with Dermatophagoides farinae [9], 5.47 microg/cm2. For the same molecule, the mortality at 8 µg/cm2 in the assay with Dermatophagoides farinae [11], in the assay on Dermatophagoides farinae [13] and with Dermatophagoides farinae [14] was 85% throughout. Moreover, the mortality at 25.5 µg/cm2 in assay [15] turned out to be 21%; in assay [17], 100%; with Dermatophagoides farinae [18] it was 11%; in the assay on Dermatophagoides farinae [19], 100%. For the same molecule, in assay [20], the result was Active.

`CC=Cc1ccc(O)c(OC)c1` (mixture of isomers) [CIS/TRANS-ISOEUGENOL]: the mortality at 6.4 µg/cm2 with Dermatophagoides farinae [10], with Dermatophagoides farinae [12] and in the assay with Dermatophagoides farinae [16] was 66% throughout. Moreover, the LD50 in [4] is given as 1.55 microg/cm2; in the assay on Dermatophagoides farinae [9] it was 5.17 microg/cm2. For the same molecule, the mortality at 8 µg/cm2 in the assay with Dermatophagoides farinae [11], with Dermatophagoides farinae [13] and with Dermatophagoides farinae [14] was 92% in each case. In assay [20], the result was Active.

On to `C=CCc1ccc(OC(C)=O)c(OC)c1` [EUGENYL ACETATE], for which the mortality at 19.1 µg/cm2 in the assay on Dermatophagoides farinae [21], in the assay with Dermatophagoides farinae [22] and with Dermatophagoides farinae [27] was 88% in each case. Further, the LD50 stood at 5.41 microg/cm2 in assay [4] and 14.16 microg/cm2 in the assay on Dermatophagoides farinae [9]. Also, in assay [23], the outcome was Active. Besides, the mortality at 25.5 µg/cm2 in assay [15] turned out to be 17%; in [17], 100%; with Dermatophagoides farinae [18], 12%; with Dermatophagoides farinae [19], 100%. In addition, the mortality at 15.9 µg/cm2 in the assay with Dermatophagoides farinae [24], with Dermatophagoides farinae [25] and in the assay on Dermatophagoides farinae [26] was 65% each time.

With `C/C=C\c1ccc(O)c(OC)c1` [ISOEUGENOL], the mortality at 25.5 µg/cm2 was found to be 32% in assay [15], 100% in [17], 21% with Dermatophagoides farinae [18] and 100% in the assay with Dermatophagoides farinae [19].

Regarding `CCN(CC)C(=O)c1cccc(C)c1` [DIETHYLTOLUAMIDE], the mortality at 38.2 µg/cm2 in the assay with Dermatophagoides farinae [28], with Dermatophagoides farinae [29] and in the assay on Dermatophagoides farinae [32] was 41% in each case. Further, the mortality at 50.9 µg/cm2 is 79% in the assay with Dermatophagoides farinae [30], 83% with Dermatophagoides farinae [33] and 85% with Dermatophagoides farinae [34]. The result in assay [31] was Active. Further, the LD50 in [4] is recorded as 17.98 microg/cm2; in the assay on Dermatophagoides farinae [9], 37.59 microg/cm2.

The values are drawn from ChEMBL document CHEMBL3045697, “Acaricidal activity of clove bud oil compounds against Dermatophagoides farinae and Dermatophagoides pteronyssinus (Acari: Pyroglyphidae)” (2003).
